From ChEMBL document CHEMBL1147658, “[2-11C]isopropyl-, [1-11C]ethyl-, and [11C]methyl-labeled phenoxyphenyl acetamide derivatives as positron emission tomography ligands for the peripheral benzodiazepine receptor: radiosynthesis, uptake, and in vivo binding in brain” (J Med Chem, 2006)

How the values were obtained:
[1] = biological target: GABA-A receptor; anion channel; experiment: Displacement of [11C]Flumazenil from Sprague-Dawley rat brain CBR; format: tissue-based
Translocator protein [2] = biological target: T1, Translocator protein (Rattus norvegicus, UniProt P16257); experiment: Displacement of [11C][…] from Sprague-Dawley rat brain PBR; format: tissue-based
Translocator protein [3] = biological target: T1, Translocator protein; experiment: Displacement of [11C]DAA1106 from Sprague-Dawley rat brain PBR; format: tissue-based
[4] = Distribution coefficient of the compound, log D; format: physicochemical; details: octanol/water
Procedure, shortened: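 [11C]ligand (3-5 MBq) shaken with 1-octanol and 10 mM phosphate buffer pH 7.4, 5 mL each, then equilibrated 1 h at room temperature. Both phases counted by gamma counter; log D taken as the organic/aqueous concentration ratio (n=3).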

Rattus norvegicus [5] = experiment: Ratio for decrease in uptake in iv dosed Sprague-Dawley rat brain cerebellum to frontal cortex after 30 mins per gram of wet tissue in presence of 1 mg/kg DAA1106; format: ADME, organism-based; parameters: dose 1 mg/kg, route intravenous; details: in vivo, 0.5 h
Procedure, shortened: (§1)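 Rats given [11C]ligand 45-50 MBq iv, alone or mixed with nonradioactive DAA1106 (1 mg/kg in 10% EtOH/saline). Killed 30 min later under ether. Brains frozen, cut into 20 µm sagittal cryosections and exposed to imaging plates for 60 min. Regional radioactivity read by bioimaging analyzer; brain uptake expressed as % injected dose per gram wet tissue (n=3).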

Rattus norvegicus [6] = experiment: Ratio for decrease in uptake in iv dosed Sprague-Dawley rat brain olfactory bulb to frontal cortex after 30 mins per gram of wet tissue in presence of 1 mg/kg DAA1106; format: ADME, organism-based; parameters: dose 1 mg/kg, route intravenous; details: in vivo, 0.5 h; procedure, shortened: as §1
Rattus norvegicus [7] = experiment: Ratio for decrease in uptake in iv dosed Sprague-Dawley rat brain striatum to frontal cortex after 30 mins per gram of wet tissue in presence of 1 mg/kg DAA1106; format: ADME, organism-based; parameters: dose 1 mg/kg, route intravenous; details: in vivo, 0.5 h; procedure, shortened: as §1
Rattus norvegicus [8] = experiment: Uptake in iv dosed Sprague-Dawley rat brain after 30 mins per gram of wet tissue; format: ADME, organism-based; details: in vivo, 0.5 h; procedure, shortened: as §1
Rattus norvegicus [9] = experiment: Decrease in uptake in iv dosed Sprague-Dawley rat brain frontal cortex after 30 mins per gram of wet tissue in presence of 1 mg/kg DAA1106; format: ADME, organism-based; parameters: dose 1 mg/kg, route intravenous; details: in vivo, 0.5 h; procedure, shortened: as §1
[10] = Plasma half life in iv dosed monkey; format: ADME, organism-based, Macaca mulatta; details: rhesus monkey
Procedure, shortened: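 Monkey given [11C]ligand 70-80 MBq iv. Arterial blood drawn at 1, 2, 5, 10, 20, 30 and 60 min. Plasma deproteinized with CH3CN and analysed by radio-HPLC for percentage of unchanged ligand.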

Rattus norvegicus [11] = experiment: Decrease in uptake in iv dosed Sprague-Dawley rat brain olfactory bulb after 30 mins per gram of wet tissue in presence of 1 mg/kg DAA1106; format: ADME, organism-based; parameters: dose 1 mg/kg, route intravenous; details: in vivo, 0.5 h; procedure, shortened: as §1
Rattus norvegicus [12] = experiment: Decrease in uptake in iv dosed Sprague-Dawley rat brain striatum after 30 mins per gram of wet tissue in presence of 1 mg/kg DAA1106; format: ADME, organism-based; parameters: dose 1 mg/kg, route intravenous; details: in vivo, 0.5 h; procedure, shortened: as §1
Rhesus monkey [13] = experiment: Decrease in uptake in iv dosed rhesus monkey brain occipital cortex after 90 mins in presence of 1 mg/kg DAA1106; format: ADME, organism-based, Macaca mulatta; parameters: dose 1 mg/kg, route intravenous; details: in vivo, 1.5 h
Procedure, shortened: (§2)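 One awake male rhesus monkey (about 7.5 kg) imaged by 3D dynamic PET for 90 min after [11C]ligand 70-80 MBq iv. Blocker given iv 2 min before tracer: DAA1106 1 mg/kg, or PK11195 5 mg/kg, each in 10% EtOH/saline. Time-activity curves taken from 5 mm ROI on occipital cortex, as % dose/mL.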

Rattus norvegicus [14] = experiment: Decrease in uptake in iv dosed Sprague-Dawley rat brain cerebellum after 30 mins per gram of wet tissue in presence of 1 mg/kg DAA1106; format: ADME, organism-based; parameters: dose 1 mg/kg, route intravenous; details: in vivo, 0.5 h; procedure, shortened: as §1
Rhesus monkey [15] = experiment: Decrease in uptake in iv dosed rhesus monkey brain occipital cortex after 90 mins in presence of 5 mg/kg […]; format: ADME, organism-based, Macaca mulatta; parameters: dose 5 mg/kg, route intravenous; details: in vivo, 1.5 h; procedure, shortened: as §2

T1 sequence (P16257 whole entry, looked up): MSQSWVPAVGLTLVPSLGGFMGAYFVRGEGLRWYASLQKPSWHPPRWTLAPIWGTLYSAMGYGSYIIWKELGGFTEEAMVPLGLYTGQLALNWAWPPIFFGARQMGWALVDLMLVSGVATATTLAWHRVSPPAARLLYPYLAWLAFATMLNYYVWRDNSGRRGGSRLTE

Structure (SMILES) | Ki [1] | Ki (Translocator protein [2]) | Ki (Translocator protein [3]) | logD [4] | Ratio (Rattus norvegicus [5]) | Ratio (Rattus norvegicus [6]) | Ratio (Rattus norvegicus [7]) | Drug uptake (Rattus norvegicus [8]) | Drug uptake (Rattus norvegicus [9]) | half-life [10] | Drug uptake (Rattus norvegicus [11]) | Drug uptake (Rattus norvegicus [12]) | Drug uptake (Rhesus monkey [13]) | Drug uptake (Rattus norvegicus [14]) | Drug uptake (Rhesus monkey [15])
CC(=O)N(Cc1ccccc1OC(C)C)c1ccc(Cl)cc1Oc1ccccc1 | > 1000 nM | 0.19 nM | 0.68 nM | 4.02 | – | – | – | – | – | – | – | – | – | – | –
COc1ccccc1CN(C(C)=O)c1ccc(Cl)cc1Oc1ccccc1 | > 1000 nM | 0.074 nM | 0.31 nM | 3.74 | – | – | – | – | – | – | – | – | – | – | –
CC(=O)N(Cc1ccccc1O[11CH](C)C)c1ccc(Cl)cc1Oc1ccccc1 | – | – | – | – | 1 | 1.5 | 1 | 0.17% | 63% | 13 min | 43% | 63% | – | – | –
CC(=O)N(Cc1ccccc1O[11CH3])c1ccc(Cl)cc1Oc1ccccc1 | – | – | – | – | 1 | 2.3 | 1 | 0.32% | 63% | 21 min | 37% | 63% | 60% | – | –
C[11CH2]Oc1ccccc1CN(C(C)=O)c1ccc(Cl)cc1Oc1ccccc1 | – | – | – | – | 1 | 1.5 | 1 | 0.27% | 63% | 20 min | 33% | 63% | – | – | –
CCOc1ccccc1CN(C(C)=O)c1ccc(Cl)cc1Oc1ccccc1 | > 1000 nM | 0.098 nM | 0.41 nM | 3.81 | – | – | – | – | – | – | – | – | – | – | –
COc1ccc(OC)c(CN(C(C)=O)c2cc(F)ccc2Oc2ccccc2)c1 | > 1000 nM | 0.095 nM | – | – | – | – | – | – | – | – | – | – | – | – | –
CCC(C)N(C)C(=O)c1cc2ccccc2c(-c2ccccc2Cl)n1 (configuration not stated) [PK-11195] | > 1000 nM | – | – | – | – | – | – | – | – | – | – | – | – | 44% | 70%
